# Bioassay records deposited in PubChem by several laboratories.
# Dynein transport = blocks dynein driven cargo transport along microtubules | 220,000 tested, 0.47% active | AID 1381 | 3617.4 mouse cells, GR-EGFP nuclear translocation imaging; test concentration mostly 20 µM; stimulated with dexamethasone, 1 µM; active compounds read low | z-score, hits read low;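 active = plate z-score of nuclear minus cytoplasmic receptor signal below a set negative limit, without overly bright fluorescence or cell loss, cut at about -3.5 in these data, passing the limit was not always enough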;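 note: z-score of nuclear minus cytoplasmic ring GR-EGFP intensity difference per well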
#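 Also added – dexamethasone, 1.0 µM final · Buffer or medium – tet-free, stripped-serum medium · Schedule – induction 48 h, compound 1 h, agonist 30 min · Detection – formaldehyde fixation, Hoechst nuclear stain, 10x automated fluorescence imaging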
# Ins promoter up = MIN6 insulin promoter up-regulation. MIN6 insulin promoter-GFP reporter, high-content imaging; active compounds read high. z-score at 5 µM. AID 1625. 190,000 tested, 0.3% active;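 active = z-score above 3 at 5 µM with at least 500 cells counted in the well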
# Autophagy mod = autophagy modulation, high-content screen | MEF GFP-LC3 puncta imaging; test concentration mostly 10 µM | calls only at 10 µM (by protocol) | 190,000 tested, 0.98% active;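 active = percentage of spot-positive cells more than 3 SD above its plate mean, without a fluorescence outlier flag or 80% toxicity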;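 note: spot-positive cell cutoff set from DMSO-treated cells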
# INS promoter inh = TRM-6 insulin promoter activity inhibition | TRM-6 cells, insulin promoter-eGFP reporter, imaging; reporter expression induced with tamoxifen | inhibition, % at 2 µM | 130,000 tested, 0.9% active | AID 1273;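 active = inhibition above the mean plus 3 SD, with well images judged a real hit on visual review, cut at about 60% in these data, passing the limit was not always enough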
# * = called active by the depositor; i = inactive; ? = inconclusive; · = no result given; + = active, no number; ! = a repeat was not active. An excerpt weighted towards active compounds, which were near 2% of everything screened.
SMILES,Dynein transport,Ins promoter up,Autophagy mod,INS promoter inh
CCCCn1c(SCC(=O)O)nc2ccccc21,-0.927,3.5*,i,10.5
O=C(CCl)N(c1ccccc1)c1c[nH]c2ccccc12,-2.79,0.99,?,-92.3
Cc1cc(C)c(C)c(C(=O)CSc2nnc(-c3ccc4[nH]c(C)c(C)c4c3)o2)c1C,0.167,-0.93,+,-7.0
CC(C)=CCC(C)(C)/C=N/NC(N)=O,-1.26,-0.34,·,·
Cc1cc([N+](=O)[O-])ccc1NC(=O)CN1C2CCC1CC(NC(=O)NC13CC4CC(CC(C4)C1)C3)C2 (stereo not drawn),-1,-2.72,i,·
CC1CCN(S(=O)(=O)c2ccc3c(c2)c(=O)c(C(=O)N2CCCCC2)cn3C)CC1,-0.563,4.9*,i,38.7
CS(=O)(=O)Nn1cnc2ccccc2c1=O,-0.469,0.64,i,-3.6
COC(=O)c1cc(S(=O)(=O)C(C)C)c(S(C)=O)s1 (stereo not drawn),-1.49,1.16,·,·
Cc1nn(-c2ccccc2)c(C)c1C(=O)OCC(=O)N1CC(=O)Nc2ccccc21,-0.653,-0.05,i,92.9*
O=C(O)c1ccc(-c2nnn(Cc3cccc(C(F)(F)F)c3)n2)cc1,0.059,0.26,·,·
Cc1ccc(C)c(S(=O)(=O)ON2C(=O)c3ccccc3C2=O)c1,-3.56*,-0.47,i,44.1
O=C(Cn1cccc1C(=O)c1ccccc1)NCCCN1CCOCC1,0.087,-0.02,i,7.1
CCOC(=O)CC1COCCN1C(=O)CCc1nnc(-c2ccsc2)o1 (stereo not drawn),2.26,·,i,·
COc1ccccc1/C=C/CN1CCCC(CCC(=O)NCc2ccccc2F)C1 (stereo not drawn),2.6,0.45,i,·
COc1ccc(C2CCCN2C(=O)Nc2ccc(Cl)cc2)cc1OC (stereo not drawn),-0.385,-0.62,+,·
N#C/C(C(=O)NCCc1ccccc1)=C1/N=C(NC(=O)c2cccs2)c2ccccc21,1.23,0.49,+,·
CCN(CC)CCNC(=S)Nc1ccc(F)cc1,-0.151,0.61,+,·
CSc1nc(=S)n(Cc2ccccc2)c(C)c1C(C)=O,-0.709,-0.06,+,11.1
CCNc1nc(N)nc(-c2cc(Cl)ccc2O)n1,0.0733,-0.87,i,61.5*
CSc1ccc(OC2CCCCC2NS(=O)(=O)c2ccc(Cl)cc2)cc1 (stereo not drawn),0.309,-0.54,i,100.0*
CC1CCCCC1NC(=O)C1CCN(S(=O)(=O)N2CCC3(CC2)OCCO3)CC1 (stereo not drawn),1.01,-0.04,i,9.4
O=C(NC(C(=O)N/N=C/c1cccnc1)c1n[nH]c(=O)c2ccccc12)c1ccccc1 (stereo not drawn),0.41,-0.74,·,·
CCN1CC(CN(C)Cc2nc(-c3ccc(C(F)(F)F)cc3)oc2C)CC1=O (stereo not drawn),1.24,0.2,i,·
C(#CCN1CCCC1)CC(c1ccccc1)c1ccccc1,0.652,-0.7,i,·
CCOC(=O)c1c(NC(=O)CSc2nc(C)cc(C)c2C#N)sc(C(C)=O)c1C,-0.0331,-0.95,+,·
SMILES,Dynein transport,Ins promoter up,Autophagy mod,INS promoter inh
O=C(CCC(=O)c1cccs1)c1cccs1,0.899,·,i,81.2*
Clc1ccc(OCCSc2ncccn2)cc1,-0.242,-0.52,i,66.2*
CCn1nc(C(=O)Nc2nc3ccc(C)cc3s2)c2ccccc2c1=O,-0.324,-0.14,+,-37.1
O=C1CC(Sc2nnnn2C2CCCCC2)C(=O)N1c1ccccc1 (stereo not drawn),-0.269,0.42,i,50.0
O=C(NC1CCCCCC1)C(=S)NCCc1ccccc1,1.87,0.92,i,·
CCCCNc1nc(N)nc(-c2cc(Cl)ccc2O)n1,1.23,-0.39,i,15.4
CCC(C)C(NC(=O)OCc1ccccc1)C(=O)NC(Cc1ccc(O)cc1)C(=O)OC (stereo not drawn),0.076,-0.2,i,·
Cc1cc2[nH]c(=O)c3ccccc3n2n1,1.81,-0.61,i,83.3*
COc1cccc(CSc2ccc(S(=O)(=O)N3CCOCC3)cc2C(=O)NCC2CCCO2)c1OC (stereo not drawn),-0.298,-0.51,i,·
Cc1ccc(NC(=O)CCl)c(C)c1,-0.358,3.51*,i,·
CCN(CC)CCN(C(=O)c1ccc(S(=O)(=O)N2CCCCC2)cc1)c1nc2cc3c(cc2s1)OCO3,-0.0619,0.85,i,75.0*
CCOc1ccc(OCCSc2nc3ccccc3[nH]2)cc1,0.826,-0.37,i,70.6
O=C(CC1SCCNC1=O)Nc1cccc([N+](=O)[O-])c1 (stereo not drawn),0.191,0.59,·,·
Cc1nn(-c2ccccc2)c(C)c1-c1nnc(-c2c(C)nn(-c3ccccc3)c2C)o1,0.0122,-0.74,·,·
O=C(CCC(=O)c1cccs1)NC(c1ccccc1)c1ccccc1,-0.346,-0.7,i,2.6
COc1cccc(NC(=O)Cn2c(-c3cncs3)nc3ccccc32)c1,-0.38,5.27*,i,-13.3
O=C(O)C1CCCCC1C(=O)NCCC(c1ccccc1)c1ccccc1 (stereo not drawn),-0.904,0.23,i,-32.4
CCn1c2ccccc2c2cc(CN3CCN(Cc4cc(OC)ccc4O)CC3)ccc21,0.965,0.41,+,-90.9
O=C(CCCCCCCC(=O)c1ccccc1)c1ccccc1,-0.192,-0.3,i,·
COc1ccc(CCNC(=O)CSc2nnc3ccc(-c4cccnc4)nn23)cc1OC,1.25,0.39,i,33.3
CNC(=O)CCCc1nc(-c2ccccc2Cl)no1,-0.0552,-1.13,i,29.2
O=c1cc(CSCc2ccc(Cl)cc2)[nH]c(=O)[nH]1,-0.834,0.01,·,·
Cc1cccn2cc(-c3ccc(Cl)cc3)nc12,0.452,-0.43,i,·
Cc1cc(SCC(=O)c2ccc(O)c(O)c2)n2nc(C)c(-c3ccccc3)c2n1,-0.947,-0.76,·,·
COc1ccccc1-c1nc(C#N)c(N2CCN(C(c3ccccc3)c3ccccc3)CC2)o1,0.174,-0.51,i,72.7*
SMILES,Dynein transport,Ins promoter up,Autophagy mod,INS promoter inh
CCOC(=O)c1c(NC(=O)CN2C(=O)NC(C)(c3ccccc3)C2=O)sc(C)c1C (stereo not drawn),0.0204,-0.16,+,0.0
COc1cccc(OCCNc2cc(Cl)ccc2[N+](=O)[O-])c1,-0.0572,-1.08,i,78.3*
COc1ccc(C)cc1NC(=O)CSc1nnc(CC(=O)Nc2ccccc2C)n1C,1.09,0.21,i,66.7*
CCN(CC)C(=O)C(=O)Nc1ccc(F)c(Cl)c1,0.73,-0.36,i,·
O=C(CC1C(=O)NCCN1Cc1ccoc1)NCCCn1ncc2ccccc21 (stereo not drawn),0.102,-0.08,i,·
CSc1nc(-c2ccc(Cl)cc2Cl)[nH]c(=O)c1C#N,-0.102,0.17,i,78.6*
Cc1cc(N/N=C/c2ccc([N+](=O)[O-])o2)nc2ccccc12,-0.532,·,+,·
Cc1ccc(-n2c(=O)c3sccc3n(CC(=O)NCc3ccco3)c2=O)cc1,0.00754,1.16,i,1.3
COc1cccc(C2=NO[C@@H]3C(=O)N(c4ccc5c(c4)OCCO5)C(=O)[C@H]23)c1OC,-0.614,-0.43,i,80.0*
CCOc1cc(NC(=S)NCCCN2CCOCC2)c(OCC)cc1NC(=O)C1CCCCC1,-0.271,-0.35,i,·
Cc1ccc(C)c(S(=O)(=O)NCc2ccc(C(=O)N3CCCCCC3)cc2)c1,1.09,0.06,i,76.9*
O=[N+]([O-])c1ccc(/C=N/N=C/c2ccc([N+](=O)[O-])o2)o1,-3.59*,?,i,i
CN(C)CCCC(=O)c1ccc2c(c1)OCO2,-0.156,-0.24,i,-60.0
